Active and inactive are the calls of the source. The rule behind the calls is not given here.
Assays:
Mus musculus [1] = assay: Neurotoxicity in CF1 albino mouse assessed as motor impairment at 30 mg/kg, ip after 0.5 hrs; assay type: toxicity, organism-based; parameters: dose 30 mg/kg, route intraperitoneal; conditions: in vivo
Mus musculus [2] = assay: Neurotoxicity in CF1 albino mouse assessed as motor impairment at 100 mg/kg, ip after 0.5 hrs; assay type: toxicity, organism-based; parameters: dose 100 mg/kg, route intraperitoneal; conditions: in vivo
Mus musculus [3] = assay: Anticonvulsant activity in CF1 albino mouse assessed as inhibition of maximal electroshock-induced seizures at 300 mg/kg, ip after 4 hrs; assay type: functional, organism-based; parameters: dose 300 mg/kg
Summary of the method: (§1)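 Test compounds suspended in 0.5% methylcellulose and given ip to adult male CF no. 1 albino mice (18-25 g) at 0.01 mL/g body weight before maximal electroshock challenge.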

Mus musculus [4] = assay: Anticonvulsant activity in CF1 albino mouse assessed as inhibition of maximal electroshock-induced seizures at 30 mg/kg, ip after 4 hrs; assay type: functional, organism-based; parameters: dose 30 mg/kg; summary of the method: as §1
Mus musculus [5] = assay: Anticonvulsant activity in CF1 albino mouse assessed as inhibition of subcutaneous pentylenetetrazole-induced seizures at 300 mg/kg, ip after 4 hrs; assay type: functional, organism-based; parameters: dose 300 mg/kg
Summary of the method: (§2)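 Adult male CF no. 1 albino mice (18-25 g) dosed ip with compound suspended in 0.5% methylcellulose (0.01 mL/g). Convulsant: pentylenetetrazol dissolved in 0.9% saline as a 0.85% solution for mice, given subcutaneously.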

Mus musculus [6] = assay: Teratogenic effect in SWV mouse assessed as live fetuses at 310 mg/kg, ip administered on morning of day 8 of gestation; assay type: toxicity, organism-based; parameters: dose 310 mg/kg, route intraperitoneal; conditions: in vivo
Summary of the method: (§3)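 Two-month-old nulligravid SWV females were mated overnight and checked for vaginal plugs the next morning; gestation onset was set at 10 p.m. the previous night. On gestation day 8.5, each dam received a single ip injection (0.55-2.7 mmol/kg range) or vehicle (25% aqueous Cremophor EL) at 10 μL/g body weight. Litters were scored for implants, resorptions, live and dead fetuses, and fetuses with neural tube defects.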

Mus musculus [7] = assay: Teratogenic effect in SWV mouse assessed as resorptions at 511 mg/kg, ip administered on morning of day 8 of gestation; assay type: toxicity, organism-based; parameters: dose 511 mg/kg, route intraperitoneal; conditions: in vivo
Summary of the method: (§4)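 SWV inbred mice: two-month-old nulligravid females mated overnight with males and checked for vaginal plugs next morning; gestation onset taken as 10 p.m. the previous night. On gestation day 8.5 each dam got one ip injection, 0.55–2.7 mmol/kg, in 25% aqueous Cremophor EL (vehicle controls dosed alike), 10 μL/g body weight. Litters and implants tallied; resorptions and live fetuses reported as counts with percentages.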

Mus musculus [8] = assay: Anticonvulsant activity in CF1 albino mouse assessed as inhibition of maximal electroshock-induced seizures at 300 mg/kg, ip after 0.5 hrs; assay type: functional, organism-based; parameters: dose 300 mg/kg; summary of the method: as §1
Mus musculus [9] = assay: Anticonvulsant activity in CF1 albino mouse assessed as inhibition of subcutaneous pentylenetetrazole-induced seizures at 100 mg/kg, ip after 4 hrs; assay type: functional, organism-based; parameters: dose 100 mg/kg; summary of the method: as §2
Mus musculus [10] = assay: Anticonvulsant activity in CF1 albino mouse assessed as inhibition of subcutaneous pentylenetetrazole-induced seizures at 30 mg/kg, ip after 4 hrs; assay type: functional, organism-based; parameters: dose 30 mg/kg; summary of the method: as §2
Mus musculus [11] = assay: Anticonvulsant activity in CF1 albino mouse assessed as inhibition of maximal electroshock-induced seizures at 30 mg/kg, ip after 0.5 hrs; assay type: functional, organism-based; parameters: dose 30 mg/kg; summary of the method: as §1
Mus musculus [12] = assay: Teratogenic effect in SWV mouse assessed as fetuses with neural tube deffects at 310 mg/kg, ip administered on morning of day 8 of gestation; assay type: toxicity, organism-based; parameters: dose 310 mg/kg, route intraperitoneal; conditions: in vivo; summary of the method: as §3
Mus musculus [13] = assay: Anticonvulsant activity in CF1 albino mouse assessed as inhibition of subcutaneous pentylenetetrazole-induced seizures at 30 mg/kg, ip after 0.5 hrs; assay type: functional, organism-based; parameters: dose 30 mg/kg; summary of the method: as §2
Mus musculus [14] = assay: Anticonvulsant activity in CF1 albino mouse assessed as inhibition of maximal electroshock-induced seizures at 100 mg/kg, ip after 0.5 hrs; assay type: functional, organism-based; parameters: dose 100 mg/kg; summary of the method: as §1
Rattus norvegicus [15] = assay: Neurotoxicity in Sprague-Dawley rat assessed as motor impairment at 30 mg/kg, po after 0.25 to 4 hrs; conditions: in vivo
Mus musculus [16] = assay: Teratogenic effect in SWV mouse assessed as resorptions at 310 mg/kg, ip administered on morning of day 8 of gestation; assay type: toxicity, organism-based; parameters: dose 310 mg/kg, route intraperitoneal; conditions: in vivo; summary of the method: as §4
Rattus norvegicus [17] = assay: Anticonvulsant activity in Sprague-Dawley rat assessed as inhibition of maximal electroshock-induced seizures at 30 mg/kg, po after 2 hrs
Mus musculus [18] = assay: Anticonvulsant activity in CF1 albino mouse assessed as inhibition of subcutaneous pentylenetetrazole-induced seizures at 300 mg/kg, ip after 0.5 hrs; assay type: functional, organism-based; parameters: dose 300 mg/kg; summary of the method: as §2
Mus musculus [19] = assay: Teratogenic effect in SWV mouse assessed as resorptions at 156 mg/kg, ip administered on morning of day 8 of gestation; assay type: toxicity, organism-based; parameters: dose 156 mg/kg, route intraperitoneal; conditions: in vivo; summary of the method: as §4
Rattus norvegicus [20] = species: Rattus norvegicus; assay: Protective index, ratio of TD50 for rat to ED50 for maximal electroshock-induced rat seizure model
Rattus norvegicus [21] = assay: Anticonvulsant activity in Sprague-Dawley rat assessed as inhibition of maximal electroshock-induced seizures at 30 mg/kg, po after 4 hrs
Mus musculus [22] = assay: Teratogenic effect in SWV mouse assessed as live fetuses at 156 mg/kg, ip administered on morning of day 8 of gestation; assay type: toxicity, organism-based; parameters: dose 156 mg/kg, route intraperitoneal; conditions: in vivo; summary of the method: as §3
Mus musculus [23] = assay: Anticonvulsant activity in CF1 albino mouse assessed as inhibition of subcutaneous pentylenetetrazole-induced seizures at 100 mg/kg, ip after 0.5 hrs; assay type: functional, organism-based; parameters: dose 100 mg/kg; summary of the method: as §2
Mus musculus [24] = assay: Teratogenic effect in SWV mouse assessed as fetuses with neural tube deffects at 511 mg/kg, ip administered on morning of day 8 of gestation; assay type: toxicity, organism-based; parameters: dose 511 mg/kg, route intraperitoneal; conditions: in vivo; summary of the method: as §3
Mus musculus [25] = assay: Teratogenic effect in SWV mouse assessed as live fetuses at 511 mg/kg, ip administered on morning of day 8 of gestation; assay type: toxicity, organism-based; parameters: dose 511 mg/kg, route intraperitoneal; conditions: in vivo; summary of the method: as §4
Mus musculus [26] = assay: Neurotoxicity in CF1 albino mouse assessed as motor impairment at 100 mg/kg, ip after 4 hrs; assay type: toxicity, organism-based; parameters: dose 100 mg/kg, route intraperitoneal; conditions: in vivo
Rattus norvegicus [27] = assay: Anticonvulsant activity in po dosed rat assessed as inhibition of maximal electroshock-induced seizures
Mus musculus [28] = assay: Neurotoxicity in CF1 albino mouse assessed as motor impairment at 300 mg/kg, ip after 4 hrs; assay type: toxicity, organism-based; parameters: dose 300 mg/kg, route intraperitoneal; conditions: in vivo
Mus musculus [29] = assay: Neurotoxicity in CF1 albino mouse assessed as motor impairment at 30 mg/kg, ip after 4 hrs; assay type: toxicity, organism-based; parameters: dose 30 mg/kg, route intraperitoneal; conditions: in vivo
Mus musculus [30] = assay: Neurotoxicity in CF1 albino mouse assessed as motor impairment at 300 mg/kg, ip after 0.5 hrs; assay type: toxicity, organism-based; parameters: dose 300 mg/kg, route intraperitoneal; conditions: in vivo
Mus musculus [31] = assay: Teratogenic effect in SWV mouse assessed as fetuses with neural tube deffects at 562 mg/kg, ip administered on morning of day 8 of gestation; assay type: toxicity, organism-based; parameters: dose 562 mg/kg, route intraperitoneal; conditions: in vivo; summary of the method: as §3
Mus musculus [32] = assay: Teratogenic effect in SWV mouse assessed as live fetuses at 340 mg/kg, ip administered on morning of day 8 of gestation; assay type: toxicity, organism-based; parameters: dose 340 mg/kg, route intraperitoneal; conditions: in vivo; summary of the method: as §4
Mus musculus [33] = assay: Teratogenic effect in SWV mouse assessed as resorptions at 172 mg/kg, ip administered on morning of day 8 of gestation; assay type: toxicity, organism-based; parameters: dose 172 mg/kg, route intraperitoneal; conditions: in vivo; summary of the method: as §4
Mus musculus [34] = assay: Teratogenic effect in SWV mouse assessed as resorptions at 562 mg/kg, ip administered on morning of day 8 of gestation; assay type: toxicity, organism-based; parameters: dose 562 mg/kg, route intraperitoneal; conditions: in vivo; summary of the method: as §4
Mus musculus [35] = assay: Teratogenic effect in SWV mouse assessed as fetuses with neural tube deffects at 172 mg/kg, ip administered on morning of day 8 of gestation; assay type: toxicity, organism-based; parameters: dose 172 mg/kg, route intraperitoneal; conditions: in vivo; summary of the method: as §3
Mus musculus [36] = assay: Teratogenic effect in SWV mouse assessed as live fetuses at 562 mg/kg, ip administered on morning of day 8 of gestation; assay type: toxicity, organism-based; parameters: dose 562 mg/kg, route intraperitoneal; conditions: in vivo; summary of the method: as §4
Rattus norvegicus [37] = assay: Anticonvulsant activity in Sprague-Dawley rat assessed as inhibition of maximal electroshock-induced seizures at 30 mg/kg, po after 15 mins
Mus musculus [38] = assay: Teratogenic effect in SWV mouse assessed as fetuses with neural tube deffects at 340 mg/kg, ip administered on morning of day 8 of gestation; assay type: toxicity, organism-based; parameters: dose 340 mg/kg, route intraperitoneal; conditions: in vivo; summary of the method: as §3
Mus musculus [39] = assay: Teratogenic effect in SWV mouse assessed as resorptions at 340 mg/kg, ip administered on morning of day 8 of gestation; assay type: toxicity, organism-based; parameters: dose 340 mg/kg, route intraperitoneal; conditions: in vivo; summary of the method: as §4
Mus musculus [40] = assay: Teratogenic effect in SWV mouse assessed as live fetuses at 172 mg/kg, ip administered on morning of day 8 of gestation; assay type: toxicity, organism-based; parameters: dose 172 mg/kg, route intraperitoneal; conditions: in vivo; summary of the method: as §3

Row | SMILES | Activity (Mus musculus [1]) | Activity (Mus musculus [2]) | Activity (Mus musculus [3]) | Activity (Mus musculus [4]) | Activity (Mus musculus [5]) | Activity (Mus musculus [8]) | Activity (Mus musculus [9]) | Activity (Mus musculus [10]) | Activity (Mus musculus [11]) | Activity (Mus musculus [13]) | Activity (Rattus norvegicus [15]) | Activity (Mus musculus [18]) | Ratio TD50/ED50 (Rattus norvegicus [20]) | Activity (Mus musculus [23]) | Activity (Mus musculus [26]) | ED50 (Rattus norvegicus [27]) [mg/kg] | Activity (Mus musculus [28]) | Activity (Mus musculus [29]) | Activity (Mus musculus [30]) | also measured
1 | CCC(CC)C(=O)NCc1ccc(S(N)(=O)=O)cc1 | Non-toxic | Non-toxic | Active | inactive | inactive | Active | inactive | inactive | inactive | inactive | Non-toxic | inactive | >20.2 | inactive | Non-toxic | 24.7 | Non-toxic | Non-toxic | Non-toxic | Activity (Mus musculus [6]): 93.5%; Activity (Mus musculus [7]): 6.4%; Activity (Mus musculus [12]): 3.4%; Activity (Mus musculus [14]): Active; Activity (Mus musculus [16]): 6.5%; Activity (Rattus norvegicus [17]): inactive; Activity (Mus musculus [19]): 5.6%; Activity (Rattus norvegicus [21]): inactive; Activity (Mus musculus [22]): 94.4%; Activity (Mus musculus [24]): 3.1%; Activity (Mus musculus [25]): 93.6%
2 | CCCC(C(=O)Nc1ccc(S(N)(=O)=O)cc1)C(C)CC (centres undefined) | Non-toxic | Non-toxic | Active | inactive | inactive | Active | inactive | inactive | inactive | inactive | Non-toxic | inactive | >13.9 | inactive | Non-toxic | 35.8 | Non-toxic | Non-toxic | Non-toxic | Activity (Mus musculus [31]): 7.1%; Activity (Mus musculus [32]): 66.7%; Activity (Mus musculus [33]): 12%; Activity (Mus musculus [34]): 50%; Activity (Mus musculus [35]): 7.8%; Activity (Mus musculus [36]): 50%; Activity (Rattus norvegicus [37]): inactive; Activity (Mus musculus [38]): 5%; Activity (Mus musculus [39]): 33.3%; Activity (Mus musculus [40]): 88%
